Screening results (PubChem BioAssay)
A selection: hits, their analogues and other compounds. The true share with any hit is near 1.4%.
CDK5 p35 inh: inhibitors of human CDK5/p35 kinase. Q00535+Q15078. Recombinant CDK5/p35, ADP-Glo luminescence, 60 min. inhibition, % at 10 µM. actives 0.01% (n = 330,000);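 active means highest replicate inhibition of at least 50% and at least 75% of replicates reaching 50%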
Target sequence (Q00535 whole entry, looked up): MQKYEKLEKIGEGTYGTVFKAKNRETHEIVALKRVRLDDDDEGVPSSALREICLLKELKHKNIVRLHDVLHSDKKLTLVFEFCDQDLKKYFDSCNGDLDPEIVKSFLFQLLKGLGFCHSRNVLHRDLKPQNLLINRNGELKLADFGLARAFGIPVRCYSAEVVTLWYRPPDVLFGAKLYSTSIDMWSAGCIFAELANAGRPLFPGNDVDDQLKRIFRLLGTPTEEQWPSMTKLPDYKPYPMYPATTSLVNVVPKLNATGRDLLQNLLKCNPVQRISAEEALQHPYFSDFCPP
Target sequence (Q15078 whole entry, looked up): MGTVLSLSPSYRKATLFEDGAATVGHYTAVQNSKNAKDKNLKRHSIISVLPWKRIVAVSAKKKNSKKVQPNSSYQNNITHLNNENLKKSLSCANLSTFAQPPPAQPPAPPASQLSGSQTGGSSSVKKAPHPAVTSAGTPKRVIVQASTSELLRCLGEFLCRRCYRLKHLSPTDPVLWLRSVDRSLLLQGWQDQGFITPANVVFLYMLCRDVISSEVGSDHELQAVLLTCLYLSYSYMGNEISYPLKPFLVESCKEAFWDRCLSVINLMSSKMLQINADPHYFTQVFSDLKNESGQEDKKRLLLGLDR
CAL PDZ FP-1: inhibitors of human CAL PDZ peptide binding | Q9HD26 | purified CAL PDZ, TMR-peptide fluorescence polarization, 1 h | inhibition, % at 20 µM | actives 0.02% (n = 330,000) | AID 504414;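 active means highest replicate inhibition of at least 40%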
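System: purified tagged CAL PDZ domain construct (CerCALP). Schedule: 1 h incubation at room temperature before polarization reading. Medium: 25 mM sodium phosphate pH 7.4, 150 mM NaCl, TCEP, IgG, Thesit. Read-out: percent inhibition from loss of millipolarization. Measured by: FP readout, S and P plane fluorescence. Probe or stimulus: fluorescent TMR peptide probe.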
CAL PDZ FP-2: inhibitors of human CAL PDZ peptide binding. actives 0.92% (n = 300,000). Q9HD26. purified CAL PDZ, TMR-peptide fluorescence polarization, 1 h. inhibition, % at 24.9 µM;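 active means mean inhibition of at least 30% with at least half of replicates also reaching 30%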
TbMetRS inhib: Trypanosoma brucei MetRS inhibition; purified T. brucei MetRS, ATP depletion, Kinase-Glo luminescence; AID 624268; actives 0.4% (n = 360,000); inhibition, % at 11.9 µM;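 active means inhibition above a per-plate cutoff of the control wells' mean inhibition plus 3 SD, cut at about 5.5% in these data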
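Material: parasite MetRS enzyme / Replication: singlicate, one well per compound / Signal: luminescence of leftover ATP / Schedule: 2 h aminoacylation at 25 °C after 15 min preincubation / Medium: HEPES-MgCl2-KCl buffer plus DTT, spermine, BSA, pyrophosphatase / Doses: 11.9 µM single point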
PvdQ acylase: P. aeruginosa PvdQ acylase inhibition. purified PvdQ acylase, fluorescence plate reader. inhibition, % at 10 µM. actives 0.063% (n = 340,000). AID 488965; in the data active means inhibition above about 30%, passing the limit was not always enough
Dyrk1A ADPGlo: Dyrk1A (rat) kinase inhibition. inhibition, % at 12.5 µM. ADP-Glo luminescence, NFATc1 peptide. actives 0.43% (n = 310,000). AID 504441. Q63470; in the data active means inhibition above about 50%
Each line names hits and unclear results; the compound was inactive in the other large screens.

O=C(c1ccc(CNS(=O)(=O)c2ccc(F)cc2)cc1)N1CCCCCC1	none (no result: CDK5 p35 inh, CAL PDZ FP-1, CAL PDZ FP-2, PvdQ acylase, Dyrk1A ADPGlo)
N#Cc1cc(-c2ccccc2)cnc1Cl	PvdQ acylase 37
NC(Cc1ccc(F)cc1)c1csc(Nc2ccc(C(=O)c3ccccc3)cc2)n1 (stereo unspecified)	none (no result: CDK5 p35 inh, CAL PDZ FP-1, CAL PDZ FP-2, PvdQ acylase, Dyrk1A ADPGlo)
COC1OC2COC(c3ccccc3)OC2C2OC(c3ccccc3)OC12 (stereo unspecified)	none (no result: CDK5 p35 inh, CAL PDZ FP-1, CAL PDZ FP-2, PvdQ acylase, Dyrk1A ADPGlo)
CCOC(=O)[C@]12CCC=C1N(CCC1=CCCCC1)C(=O)[C@H](CC(=O)N1CCCCC1)C2	none (no result: CDK5 p35 inh, CAL PDZ FP-1, CAL PDZ FP-2, PvdQ acylase, Dyrk1A ADPGlo)
O=C(NC1CCSC1)c1cccc(Cl)c1 (stereo unspecified)	PvdQ acylase 81 (no result: CAL PDZ FP-2)
Cc1onc(-c2c(Cl)cccc2Cl)c1C(=O)N1CCN(c2ncccn2)CC1	CAL PDZ FP-2 51.5
COc1ccc(C2=C(C=O)Cc3ccccc3O2)cc1	PvdQ acylase 110
Cc1ccc(F)cc1C(=O)N1CCCCC1c1cc(C(=O)Nc2cccc(C#N)c2)no1 (stereo unspecified)	none (no result: CDK5 p35 inh, CAL PDZ FP-1, CAL PDZ FP-2, PvdQ acylase, Dyrk1A ADPGlo)
O=S(=O)(O)c1ccc(N=NNc2ccc(Br)cc2)cc1	CAL PDZ FP-2 52
CC1CC(O)C2C3(C)CCCC2(COC3=O)C12CCC1(CCOC1=O)O2 (stereo unspecified)	none (no result: CDK5 p35 inh, CAL PDZ FP-1, CAL PDZ FP-2, PvdQ acylase, Dyrk1A ADPGlo)
CCOc1ccc(NC(=S)NCCCc2ccccc2)cc1	none (no result: Dyrk1A ADPGlo)
COc1ccc(C(CNC(=O)COc2c(C)cc(C)cc2C)N2CCOCC2)cc1 (stereo unspecified)	CAL PDZ FP-2 68
Cc1ccc(CSc2nc(N)cc(N)n2)cc1	none (no result: CAL PDZ FP-1)
Cc1ccc(S(=O)(=O)Nc2ccc3c(c2)nc(CCN2CCOCC2)n3C)cc1	CAL PDZ FP-2 32
CN(C)Cc1c(C(=O)N/N=C/c2ccc(OCc3c(F)cccc3Cl)cc2)nnn1-c1nonc1N	CAL PDZ FP-2 77
Cc1ccc(S(=O)(=O)c2cnc3cc(C)nn3c2N)cc1	none (no result: Dyrk1A ADPGlo)
CN(C(=O)COc1ccc(Cl)cc1Br)C1CCCCC1	CAL PDZ FP-2 71
O=C(N=C1SC2CS(=O)(=O)CC2N1c1cccc(F)c1)C1CC1 (stereo unspecified)	CAL PDZ FP-2 62
O=C(CN1CCN(c2ccccc2F)CC1)NC(=O)NCc1ccco1	CAL PDZ FP-2 44
CCN(CCO)Cc1csc2ccc(C(C)(C)C)cc12	CAL PDZ FP-2 57 (no result: Dyrk1A ADPGlo)
Clc1ccc2nc(-c3ccccc3)c(CC3CCCCC3)n2c1	none (no result: CDK5 p35 inh, CAL PDZ FP-1, CAL PDZ FP-2, PvdQ acylase, Dyrk1A ADPGlo)
S=C(NCCSCc1ccc(Cl)cc1Cl)Nc1ccccc1	TbMetRS inhib 70
Cc1cnc(NC(=O)NCC2CCCC(CNC(=O)Nc3ncc(C)s3)C2)s1 (stereo unspecified)	CAL PDZ FP-2 67.4
COC(=O)[C@]12CCCCC=C1N(CCC1=CCCCC1)C(=O)[C@H](CC(=O)N1CCCCC1)C2	none (no result: CDK5 p35 inh, CAL PDZ FP-1, CAL PDZ FP-2, PvdQ acylase, Dyrk1A ADPGlo)
S=c1nc[nH]c2c1ncn2-c1ccccc1	CAL PDZ FP-2 48
CC(C)C[C@@H]1Cc2[nH]c(=S)[nH]c(=O)c2[C@H](CCc2ccccc2)O1	none (no result: CDK5 p35 inh, CAL PDZ FP-1, CAL PDZ FP-2, PvdQ acylase, Dyrk1A ADPGlo)
Cc1ccc(S(=O)(=O)Cc2cc(F)c([N+](=O)[O-])cc2[N+](=O)[O-])cc1	CAL PDZ FP-2 47
C=CCn1c(SCC(=O)NC2CC2)nnc1-c1ccccn1	none
O=C1CC(SCCc2nc3ccccc3[nH]2)C(=O)N1c1ccc(Cl)cc1 (stereo unspecified)	TbMetRS inhib 21
O=C(O)CSC(C(=O)Nc1ccc(C(F)(F)F)cc1)c1ccccc1 (stereo unspecified)	none
CSc1ncc(CN2CCN(C3CCCC3)C(CCO)C2)cn1 (stereo unspecified)	CAL PDZ FP-2 31
CCn1cc(CNc2nc3nonc3nc2N2CCCCC2)cn1	CAL PDZ FP-2 72
CCCCC(NS(=O)(=O)c1ccc(OC)cc1)C(=O)O (stereo unspecified)	CAL PDZ FP-2 49
COC(=O)[C@H](CC(C)C)N1Cc2cc(OC)cc(OC)c2-c2ccccc2S1(=O)=O	CAL PDZ FP-2 51.1
Brc1ccc(-n2cnc(-c3ccccc3)c2)cc1	CAL PDZ FP-2 51
CN1C(=O)/C(=C\c2ccc(OC(=O)c3ccco3)cc2)SC1=S	CAL PDZ FP-2 56.8
Cc1cccc(N(CC(=O)NC(C)(C)C)C(=O)CS(=O)CC(=O)Nc2ccc3c(c2)OCO3)c1 (stereo unspecified)	none (no result: CAL PDZ FP-2)
COC(=O)C(C(=O)OC)=C(/C=C/N(C)C)N(C)C	CAL PDZ FP-2 46
COc1ccccc1-c1ccc2c(c1)C(C)(Cc1ccc(OC(F)(F)F)cc1)C(=O)N2 (stereo unspecified)	none (no result: CDK5 p35 inh, CAL PDZ FP-1, CAL PDZ FP-2, PvdQ acylase, Dyrk1A ADPGlo)
c1ccc(CN2CCN(c3ncnc4c3[nH]c3ccccc34)CC2)cc1	TbMetRS inhib 6.2
CC(=O)c1cc(O)c2ccccc2c1O	Dyrk1A ADPGlo 62
COC(=O)[C@@]12C[C@@H](CC(=O)N3CCN(C(=O)c4ccco4)CC3)C(=O)N(Cc3cccc4ccccc34)C1=CCC(C)(C)C2	none (no result: CDK5 p35 inh, CAL PDZ FP-1, CAL PDZ FP-2, PvdQ acylase, Dyrk1A ADPGlo)
